Data on ten molecules can be found in ChEMBL document CHEMBL2093137, “WHO-TDR NTD Screening”.

Converted amounts (≈) assume the structure as drawn.

The subject of one series is Trypanosoma cruzi. The series can be described thus: WHO-TDR: Chagas disease. To be noted: MRC5. The series is classed as functional, organism-based, Homo sapiens. In a few lines: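 Following previously published standard procedures, with a reference drug as positive control, a whole-organism assay was run on Trypanosoma cruzi Tulahuen CL2 beta-galactosidase strain amastigotes inside MRC-5SV2 human lung fibroblast host cells. The 10,000 compounds tested formed a diverse Life Chemicals library filtered for drug-likeness and reactive groups. Results are expressed as IC50 for antiparasitic potency.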

Series [1] concerns Trypanosoma brucei brucei. Description: WHO-TDR: Human African Trypanosomiasis (HAT). The series is classed as functional, organism-based. To be noted: Squib-427. An outline of the steps:
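Bloodstream forms of the Trypanosoma brucei Squib 427 strain were tested in a whole-organism screen with a diverse library from Life Chemicals of 10,000 compounds. Before screening, the library was filtered for drug-likeness and for reactive groups. The assay used previously published standard procedures and included reference drugs as positive controls. Potency against the parasite is expressed as IC50.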

For the next series, the system named is Onchocerca ochengi. Description: WHO-TDR: Onchocerciasis. It is filed as functional. Also noted: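 at 12.5 µM on microfilariae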. In a few lines:
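Whole-organism screen of a 10,000-compound diverse library from Life Chemicals, filtered for drug-likeness and reactive groups, against microfilariae of Onchocerca ochengi or Onchocerca lienalis, used as animal-pathogen stand-ins for the human parasite. The assay followed previously published standard procedures, with reference drugs as positive controls. Activity is reported as percent inhibition and as IC50.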

A further series relates to Plasmodium falciparum K1. The series can be described thus: WHO-TDR: Malaria. It is filed as functional, organism-based, Homo sapiens. To be noted: Erythrocyte. An outline of the steps: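 Following previously published standard procedures, with a reference drug serving as positive control, compounds were tested on the Plasmodium falciparum K1 strain inside human red blood cells. The 10,000-compound diverse set came from Life Chemicals after filtering for drug-likeness and reactive groups. Potency against the parasite appears as IC50.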

Another series relates to Brugia malayi. The series can be described thus: WHO-TDR: Lymphatic Filariasis. It is filed as functional. Also noted: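 tested at 10 µM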. An outline of the steps:
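Whole-organism screen of a 10,000-compound diverse library from Life Chemicals, filtered for drug-likeness and reactive groups, against Brugia malayi microfilariae. The assay followed previously published standard procedures, with reference drugs as positive controls. Activity is reported as percent inhibition and as IC50.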

For another series, the system named is Leishmania infantum. Description: WHO-TDR: Leishmaniasis. The series is classed as functional, organism-based, Mus musculus. As to conditions: Macrophage. In a few lines:
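Following previously published standard procedures, a whole-organism screen was run on Leishmania infantum MHOM/MA(BE)/67 amastigotes within murine peritoneal macrophages, with a reference drug as positive control. The 10,000 compounds tested formed a diverse Life Chemicals library filtered for drug-likeness and reactive groups. Potency against the parasite is reported as IC50.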

The nature of series [2]: WHO-TDR: Cytotoxicity. As to conditions: human, MRC5 cells. It is filed as toxicity, cell-based.
For a further series, the system named is Schistosoma mansoni. Description: WHO-TDR: Schistosomiasis. The series is classed as functional. Also noted: concentration or dose not given beside the values. An outline of the steps:
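Whole-organism screen of a 10,000-compound diverse library from Life Chemicals, filtered for drug-likeness and reactive groups, against larval and/or adult worms of Schistosoma mansoni Puerto Rican strain. The assay followed previously published standard procedures, with a reference drug as positive control. Activity is reported as percent inhibition and as IC50.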

In the case of `O=C(C1CCN(S(=O)(=O)c2cccs2)CC1)N(Cc1cccnc1)c1nc2c(F)cc(F)cc2s1`, the IC50 (usually the concentration that gives 50% inhibition) in the series with Trypanosoma cruzi was 0.535 mg/L (≈ 1 µM); in series [1], more than 16 mg/L; in the series on Plasmodium falciparum K1, more than 16 mg/L; in the series with Leishmania infantum, more than 16 mg/L; in series [2] it was more than 10.9 mg/L. Further, the % Inhibition – broadly, the drop in the measured response relative to a control, in per cent – stood at 0% in the series with Onchocerca ochengi, 25% in the series with Brugia malayi and 0% in the series on Schistosoma mansoni.
Consider `O=C(Cc1ccc(Cl)cc1)NCCS(=O)(=O)N1CCN(Cc2ccccc2)CC1`, for which the IC50 (with Trypanosoma cruzi; in series [1]; in the series on Plasmodium falciparum K1; in the series on Leishmania infantum; in series [2]) was more than 14.2 mg/L throughout. The “% Inhibition” value in the series with Onchocerca ochengi stood at 100%; in the series on Brugia malayi, 20%; in the series with Schistosoma mansoni, 0%.
As for `CCc1ccc(S(=O)(=O)N2CCN(c3ccc(Nc4ccccn4)nn3)CC2)cc1`, the IC50 is more than 12.7 mg/L in the series on Trypanosoma cruzi; more than 12.7 mg/L in series [1]; 2.8 mg/L (≈ 6.6 µM) in the series with Plasmodium falciparum K1; 0.412 mg/L (≈ 0.97 µM) with Leishmania infantum; more than 12.7 mg/L in series [2]. In addition, the “% Inhibition” value in the series on Onchocerca ochengi, in the series on Brugia malayi and in the series on Schistosoma mansoni was 0% throughout.
For the molecule `O=C(CSc1ncc(CO)n1Cc1ccc(Cl)cc1)NCc1ccccc1Cl`, the IC50 is 4.39 mg/L (≈ 10.1 µM) in the series with Trypanosoma cruzi; 4.84 mg/L (≈ 11.1 µM) in series [1]; more than 13.1 mg/L with Plasmodium falciparum K1; more than 13.1 mg/L in the series with Leishmania infantum; more than 13.1 mg/L in series [2]. The “% Inhibition” value amounted to 100% in the series on Onchocerca ochengi, 25% with Brugia malayi and 0% in the series on Schistosoma mansoni.
`O=S(=O)(CCCOc1ccc(F)cc1)NCc1c(F)cccc1F`: the IC50 in the series with Trypanosoma cruzi is 5.73 mg/L (≈ 16 µM); in series [1], more than 10.8 mg/L; with Plasmodium falciparum K1, more than 10.8 mg/L; in the series on Leishmania infantum, 0.349 mg/L (≈ 0.971 µM); in series [2] it was more than 10.8 mg/L. Further, the figures for the “% Inhibition” value in the series with Onchocerca ochengi, with Brugia malayi and in the series with Schistosoma mansoni were 50%, 0% and 0%, respectively.
As to `O=C(c1cccs1)N(CCCn1ccnc1)c1nc2c(F)cc(F)cc2s1`, the IC50 with Trypanosoma cruzi is 4.01 mg/L (≈ 9.91 µM); in series [1] it was 4.23 mg/L (≈ 10.5 µM); in the series with Plasmodium falciparum K1 it was 0.793 mg/L (≈ 1.96 µM); in the series on Leishmania infantum it was more than 13.2 mg/L; in series [2], 8.75 mg/L (≈ 21.6 µM). Further, the “% Inhibition” value is 100% in the series with Onchocerca ochengi, 0% in the series with Brugia malayi and 0% in the series on Schistosoma mansoni.
`O=C(c1ccc2c(c1)OCCO2)N(CCCn1ccnc1)c1nc2c(F)cccc2s1`: the IC50 is 3.6 mg/L (≈ 8.22 µM) with Trypanosoma cruzi; 4.56 mg/L (≈ 10.4 µM) in series [1]; 1.35 mg/L (≈ 3.08 µM) in the series on Plasmodium falciparum K1; more than 14.2 mg/L with Leishmania infantum; 6.23 mg/L (≈ 14.2 µM) in series [2]. Moreover, the entries for the “% Inhibition” value in the series with Onchocerca ochengi, in the series on Brugia malayi and in the series with Schistosoma mansoni were 100%, 0% and 0%, respectively.
Consider `CCc1ccc2nc(N(CCCn3ccnc3)C(=O)C3COc4ccccc4O3)sc2c1` (stereo not given), for which the IC50 with Trypanosoma cruzi worked out at 1.22 mg/L (≈ 2.73 µM); in series [1], 4.71 mg/L (≈ 10.5 µM); with Plasmodium falciparum K1 it was 0.363 mg/L (≈ 0.809 µM); with Leishmania infantum, 4.71 mg/L (≈ 10.5 µM); in series [2], 4.4 mg/L (≈ 9.81 µM). Also, the “% Inhibition” value with Onchocerca ochengi is given as 100%; with Brugia malayi, 0%; with Schistosoma mansoni, 0%.
As for `COc1ccc(Cl)cc1NC(=O)CSc1ccc(NC(=O)C2CC2)nn1`, the IC50 (in the series with Trypanosoma cruzi; in series [1]; in the series with Plasmodium falciparum K1; with Leishmania infantum; in series [2]) was more than 11.8 mg/L in each case. For the same molecule, the “% Inhibition” value in the series on Onchocerca ochengi amounted to 100%; in the series on Brugia malayi, 0%; in the series with Schistosoma mansoni, 33.3%.
In the case of `Cc1ccc(-n2ccnc2N2CCN(C(=O)c3ccc4ccccc4c3)CC2)cc1`, the IC50 was found to be 2.67 mg/L (≈ 6.73 µM) in the series on Trypanosoma cruzi; 4.21 mg/L (≈ 10.6 µM) in series [1]; 4.25 mg/L (≈ 10.7 µM) in the series on Plasmodium falciparum K1; 2.56 mg/L (≈ 6.45 µM) in the series on Leishmania infantum; 2.65 mg/L (≈ 6.67 µM) in series [2]. Also, the entries for the “% Inhibition” value in the series on Onchocerca ochengi, in the series on Brugia malayi and with Schistosoma mansoni were 100%, 0% and 8.3%, respectively.
